In ChEMBL document CHEMBL4689842, “EUbOPEN Chemogenomics Library wave 1” (2021):

What was measured:
Assay type in all cases: toxicity, cell-based
[1] = test system: U2OS; test: Incucyte cell viability with U2OS; details: human, 10 µM, compound concentration 10 uM; note: filed as whole numbers so only -1 and 0 and 1 occur
[2] = test system: HEK-293T; test: Incucyte cell viability with HEK293T; details: human, 10 µM, compound concentration 10 uM; note: filed as whole numbers so only -1 and 0 and 1 occur
[3] = test system: Fibroblast; test: Multiplex assay against human fibroblast
Method in brief: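 Cells stained live at seeding with Hoechst33342, BioTracker Green Microtubule Cytoskeleton Dye, MitoTracker Red and Annexin V Alexa Fluor 680 were imaged on a CQ1 microscope at 37°C and 5% CO2 after compound addition. Their classification by CellPathfinder machine-learning gating ran from Hoechst high-intensity objects versus normal cells, to healthy, pyknosed or fragmented nuclei among normal cells, to mitotic or apoptotic among pyknosed cells. Tubulin, mitochondrial-mass and membrane-permeability phenotypes are per cents of healthy-nucleus cells.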

[4] = test system: Fibroblast; test: Incucyte cell viability with human fibroblast; details: 10 µM, compound concentration 10 uM; note: filed as whole numbers so only -1 and 0 and 1 occur
[5] = 0 h, replicate number 1, timepoint 0 hours
[6] = 6 h, replicate number 1, timepoint 6 hours
[7] = 12 h, replicate number 1, timepoint 12 hours
[8] = 18 h, replicate number 1, timepoint 18 hours
[9] = 24 h, replicate number 1, timepoint 24 hours
[10] = 12 h, 1 µM, compound concentration 1 uM, replicate 1
[11] = 12 h, 1 µM, compound concentration 1 uM, replicate 2
[12] = 12 h, 10 µM, compound concentration 10 uM, replicate 1
[13] = 12 h, 10 µM, compound concentration 10 uM, replicate 2
[14] = 24 h, 1 µM, compound concentration 1 uM, replicate 1
[15] = 24 h, 1 µM, compound concentration 1 uM, replicate 2
[16] = 24 h, 10 µM, compound concentration 10 uM, replicate 1
[17] = 24 h, 10 µM, compound concentration 10 uM, replicate 2

CCOc1ccn(-c2ccc(F)cc2)c(=O)c1C(=O)Nc1ccc(Oc2ccnc(N)c2Cl)c(F)c1 [BMS-777607]
Growth Rate [1, 5]: 1
Growth Rate ([1]; 0 h, replicate number 2, timepoint 0 hours): 0
Growth Rate [1, 6]: 0
Growth Rate [1, 7]: 0
Growth Rate [1, 8]: 0
Growth Rate [1, 9]: 0
Growth Rate [2, 5]: 1
Growth Rate [2, 6]: 0
Growth Rate ([2]; 12 h, replicate number 2, timepoint 12 hours): 1
Growth Rate [2, 9]: 1
Growth Rate ([2]; 24 h, replicate number 2, timepoint 24 hours): 0
Population Apoptotic (%) [3, 10]: 77%
Population Fragmented Nuclei (%) [3, 10]: 30%
Population Healthy Nuclei (%) [3, 10]: 58%
Population Hoechst High Intensity Objects (%) [3, 10]: 13%
Population Membrane Permeable-Phenotype (%) [3, 10]: 10%
Population Mitochondria Different-Phenotype (%) [3, 10]: 4%
Population Mitotic Cells (%) [3, 10]: 22%
Population Normal (%) [3, 10]: 86%
Population Pyknosed Nuclei (%) [3, 10]: 10%
Population Tubulin-Different-Phenotype (%) [3, 10]: 22%
Total Cell Count [3, 10]: 251
Population Apoptotic (%) [3, 11]: 100%
Population Fragmented Nuclei (%) [3, 11]: 56%
Population Healthy Nuclei (%) [3, 11]: 39%
Population Hoechst High Intensity Objects (%) [3, 11]: 29%
Population Membrane Permeable-Phenotype (%) [3, 11]: 17%
Population Mitochondria Different-Phenotype (%) [3, 11]: 17%
Population Mitotic Cells (%) [3, 11]: 0%
Population Normal (%) [3, 11]: 70%
Population Pyknosed Nuclei (%) [3, 11]: 3%
Population Tubulin-Different-Phenotype (%) [3, 11]: 47%
Total Cell Count [3, 11]: 82
Population Apoptotic (%) [3, 12]: 86%
Population Fragmented Nuclei (%) [3, 12]: 27%
Population Healthy Nuclei (%) [3, 12]: 60%
Population Hoechst High Intensity Objects (%) [3, 12]: 15%
Population Membrane Permeable-Phenotype (%) [3, 12]: 1%
Population Mitotic Cells (%) [3, 12]: 13%
Population Normal (%) [3, 12]: 84%
Population Pyknosed Nuclei (%) [3, 12]: 12%
Total Cell Count [3, 12]: 212
Population Apoptotic (%) [3, 13]: 80%
Population Fragmented Nuclei (%) [3, 13]: 54%
Population Healthy Nuclei (%) [3, 13]: 36%
Population Hoechst High Intensity Objects (%) [3, 13]: 38%
Population Membrane Permeable-Phenotype (%) [3, 13]: 4%
Population Mitochondria Different-Phenotype (%) [3, 13]: 4%
Population Mitotic Cells (%) [3, 13]: 20%
Population Normal (%) [3, 13]: 61%
Population Pyknosed Nuclei (%) [3, 13]: 8%
Population Tubulin-Different-Phenotype (%) [3, 13]: 0%
Total Cell Count [3, 13]: 92
Population Apoptotic (%) [3, 14]: 85%
Population Fragmented Nuclei (%) [3, 14]: 27%
Population Healthy Nuclei (%) [3, 14]: 62%
Population Hoechst High Intensity Objects (%) [3, 14]: 11%
Population Membrane Permeable-Phenotype (%) [3, 14]: 8%
Population Mitochondria Different-Phenotype (%) [3, 14]: 8%
Population Mitotic Cells (%) [3, 14]: 14%
Population Normal (%) [3, 14]: 88%
Population Pyknosed Nuclei (%) [3, 14]: 10%
Population Tubulin-Different-Phenotype (%) [3, 14]: 19%
Total Cell Count [3, 14]: 226
Population Apoptotic (%) [3, 15]: 50%
Population Fragmented Nuclei (%) [3, 15]: 63%
Population Healthy Nuclei (%) [3, 15]: 32%
Population Hoechst High Intensity Objects (%) [3, 15]: 31%
Population Membrane Permeable-Phenotype (%) [3, 15]: 10%
Population Mitochondria Different-Phenotype (%) [3, 15]: 21%
Population Mitotic Cells (%) [3, 15]: 50%
Population Normal (%) [3, 15]: 68%
Population Pyknosed Nuclei (%) [3, 15]: 3%
Population Tubulin-Different-Phenotype (%) [3, 15]: 31%
Total Cell Count [3, 15]: 85
Population Apoptotic (%) [3, 16]: 80%
Population Fragmented Nuclei (%) [3, 16]: 26%
Population Healthy Nuclei (%) [3, 16]: 62%
Population Hoechst High Intensity Objects (%) [3, 16]: 9%
Population Membrane Permeable-Phenotype (%) [3, 16]: 0%
Population Mitochondria Different-Phenotype (%) [3, 16]: 4%
Population Mitotic Cells (%) [3, 16]: 19%
Population Normal (%) [3, 16]: 90%
Total Cell Count [3, 16]: 214
Population Apoptotic (%) [3, 17]: 50%
Population Fragmented Nuclei (%) [3, 17]: 54%
Population Healthy Nuclei (%) [3, 17]: 35%
Population Hoechst High Intensity Objects (%) [3, 17]: 35%
Population Membrane Permeable-Phenotype (%) [3, 17]: 5%
Population Mitochondria Different-Phenotype (%) [3, 17]: 10%
Population Mitotic Cells (%) [3, 17]: 50%
Population Normal (%) [3, 17]: 64%
Population Pyknosed Nuclei (%) [3, 17]: 10%
Population Tubulin-Different-Phenotype (%) [3, 17]: 0%
Total Cell Count [3, 17]: 88
Growth Rate [4, 6]: 0
Growth Rate [4, 7]: 0
Growth Rate [4, 8]: 0
Growth Rate [4, 9]: 0
